Test results as given in ChEMBL document CHEMBL1141319, “Cinnamic ester derivatives from Oxalis pes-caprae (Bermuda buttercup)” (2007).
Active and inactive are the calls of the source. The rule behind the calls is not given here.

Legend:
Lactuca sativa [1] = experiment: Phytotoxicity against Lactuca sativa assessed as inhibition of seed germination relative to control; format: functional; set-up: concentration or dose not given beside the values
Procedure, shortened: (§1)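 Lettuce seeds (cv. Napoli V.F.), selected for uniformity, 25 per 50 mm dish on filter paper with 5 mL test solution in 10 mM MES pH 6. Tested at 10^-4 M, diluted to 10-5–10-7 M. Dishes sealed and kept at 25 °C in the dark, with germination counted daily for 5 days. Seedlings frozen at -20 °C before measuring. Four replicates with parallel controls; results given as % difference from control, Student's t test.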

Lactuca sativa [2] = experiment: Phytotoxicity against Lactuca sativa assessed as inhibition of shoot length at 100 uM relative to control; format: functional; set-up: scale not given: the % may be the effect or the level left; procedure, shortened: as §1
Lactuca sativa [3] = experiment: Phytotoxicity against Lactuca sativa assessed as inhibition of radical length at 0.1 uM to 0.1 mM relative to control; format: functional; set-up: scale not given: the % may be the effect or the level left; procedure, shortened: as §1
Lactuca sativa [4] = experiment: Phytotoxicity against Lactuca sativa assessed as inhibition of shoot length at 0.1 uM to 0.1 mM relative to control; format: functional; set-up: scale not given: the % may be the effect or the level left; procedure, shortened: as §1
Lactuca sativa [5] = experiment: Phytotoxicity against Lactuca sativa assessed as inhibition of root length at 0.1 mM relative to control; format: functional; set-up: scale not given: the % may be the effect or the level left; procedure, shortened: as §1
Lactuca sativa [6] = experiment: Phytotoxicity against Lactuca sativa assessed as inhibition of root length upto 0.1 uM relative to control; format: functional, organism-based; procedure, shortened: as §1
Lactuca sativa [7] = experiment: Phytotoxicity against Lactuca sativa assessed as inhibition of shoot length at 1 to 10 nM relative to control; format: functional, organism-based
Lactuca sativa [8] = experiment: Phytotoxicity against Lactuca sativa assessed as inhibition of seed germination at 1 to 10 nM relative to control; format: functional, organism-based

| Compound | Activity (Lactuca sativa [1]) [%] | Activity (Lactuca sativa [2]) [%] | Activity (Lactuca sativa [3]) [%] | Activity (Lactuca sativa [4]) [%] | Activity (Lactuca sativa [5]) | Activity (Lactuca sativa [6]) | Activity (Lactuca sativa [7]) | Activity (Lactuca sativa [8]) |
| --- | --- | --- | --- | --- | --- | --- | --- | --- |
| COc1cc(/C=C/C(=O)OCCO)cc(OC)c1OC | 10 | 30 |  |  |  |  |  |  |
| COc1cccc(OC(=O)/C=C/c2cc(OC)c(OC)c(OC)c2)c1 | 10 | 60 |  |  |  |  |  |  |
| O=C(/C=C/c1ccc(O)c(O)c1)OCCO | 10 | 100 | 100 | 100 | >=80% | Active | inactive | inactive |
| COc1cc(/C=C/C(=O)OCCO)cc(OC)c1O | 10 | 30 |  |  |  |  |  |  |
| COc1cc(/C=C/C(=O)Oc2cccc(O)c2)cc(OC)c1OC | 10 | 60 |  |  | >=80% |  |  |  |
| COc1cc(/C=C/C(=O)OCCOC(C)=O)cc(OC)c1OC | 10 | 60 |  |  | >=80% |  |  |  |
| COc1cc(/C=C/C(=O)Oc2cccc(O)c2)cc(OC)c1O | 10 | 60 |  |  | >=80% |  |  |  |
